In ChEMBL document CHEMBL1141070, “Synthesis and biological activity of flurbiprofen analogues as selective inhibitors of beta-amyloid(1)(-)(42) secretion” (J Med Chem, 2005):

Key:
[1] = target: T1, Amyloid-beta precursor protein (Homo sapiens, UniProt P05067); conditions: at 100 µM
Target sequence in this assay (P05067 whole entry): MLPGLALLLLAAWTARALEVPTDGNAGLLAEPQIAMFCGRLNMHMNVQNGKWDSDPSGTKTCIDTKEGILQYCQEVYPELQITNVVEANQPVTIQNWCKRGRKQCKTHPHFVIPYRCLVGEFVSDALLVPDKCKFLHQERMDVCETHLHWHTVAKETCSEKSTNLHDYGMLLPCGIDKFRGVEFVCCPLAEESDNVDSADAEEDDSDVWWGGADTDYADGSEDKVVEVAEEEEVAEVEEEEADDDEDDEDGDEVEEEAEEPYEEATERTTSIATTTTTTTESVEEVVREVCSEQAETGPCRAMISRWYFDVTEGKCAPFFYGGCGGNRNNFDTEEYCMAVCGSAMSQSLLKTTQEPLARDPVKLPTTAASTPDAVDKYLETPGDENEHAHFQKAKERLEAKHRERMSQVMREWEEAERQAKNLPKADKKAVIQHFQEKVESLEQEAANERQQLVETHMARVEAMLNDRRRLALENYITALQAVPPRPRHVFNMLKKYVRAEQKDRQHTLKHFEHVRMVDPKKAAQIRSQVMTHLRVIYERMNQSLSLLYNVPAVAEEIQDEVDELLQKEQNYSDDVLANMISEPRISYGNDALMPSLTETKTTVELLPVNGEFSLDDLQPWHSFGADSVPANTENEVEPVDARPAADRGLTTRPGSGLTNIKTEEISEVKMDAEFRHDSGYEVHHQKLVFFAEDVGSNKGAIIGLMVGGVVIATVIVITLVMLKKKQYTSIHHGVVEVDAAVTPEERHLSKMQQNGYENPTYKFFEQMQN

[2] = target: T1, Amyloid-beta precursor protein; assay: Inhibitory concentration against beta-amyloid-42 (Abeta42) secretion was evaluated in human neuroglioma cells (H4-APP695NL); format: functional, cell-based
Procedure, shortened: (§1)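 H4-APP695NL human neuroglioma cells (APP695 Swedish K595N/M596L) seeded at 2 × 10^5/well and grown 24 h to confluence. Increasing compound concentrations added overnight; DMSO 1% as vehicle. Supernatant Aβ42 or Aβ40 measured by electrochemiluminescence immunoassay: biotinylated 4G8 plus C-terminus-specific rabbit antibodies, captured on streptavidin beads.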
Target sequence in this assay (P05067 18-770 limits assumed): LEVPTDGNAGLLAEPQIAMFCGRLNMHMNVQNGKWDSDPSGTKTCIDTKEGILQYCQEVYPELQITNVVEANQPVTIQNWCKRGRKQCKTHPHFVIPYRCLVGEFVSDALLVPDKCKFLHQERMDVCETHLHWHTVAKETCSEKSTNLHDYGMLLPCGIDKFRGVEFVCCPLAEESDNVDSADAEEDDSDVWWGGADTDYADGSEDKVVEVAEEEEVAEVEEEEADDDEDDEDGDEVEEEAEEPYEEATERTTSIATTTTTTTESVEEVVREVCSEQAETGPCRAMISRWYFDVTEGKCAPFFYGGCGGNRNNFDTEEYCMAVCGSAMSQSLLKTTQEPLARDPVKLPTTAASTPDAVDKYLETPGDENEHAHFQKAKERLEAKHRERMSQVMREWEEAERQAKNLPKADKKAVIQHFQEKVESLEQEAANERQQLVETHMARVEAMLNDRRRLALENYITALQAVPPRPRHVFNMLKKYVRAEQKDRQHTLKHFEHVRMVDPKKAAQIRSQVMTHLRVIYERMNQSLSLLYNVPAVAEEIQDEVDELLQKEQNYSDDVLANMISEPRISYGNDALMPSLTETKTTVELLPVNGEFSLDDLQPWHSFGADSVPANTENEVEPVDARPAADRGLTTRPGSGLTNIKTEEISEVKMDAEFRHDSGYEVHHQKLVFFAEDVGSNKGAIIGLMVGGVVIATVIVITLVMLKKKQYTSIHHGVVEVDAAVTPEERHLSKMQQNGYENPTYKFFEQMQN

[3] = Concentration ratio in cerebrospinal fluid and plasma; conditions: rat
[4] = In vivo steady state metabolic clearance of the compound; conditions: rat
[5] = target: T1, Amyloid-beta precursor protein; assay: (§2) Concentration required to inhibit A beta 40 peptide 100 uM
Target sequence in this assay (P05067 whole entry): as the sequence (P05067 whole entry) above

[6] = target: T1, Amyloid-beta precursor protein; assay: as §2; remark: listed apart in the source
Procedure, shortened: as §1
Target sequence in this assay (P05067 whole entry): as above

[7] = Intestinal drug absorption was estimated in vitro using human colon adenocarcinoma (Caco-2) cell monolayers; format: ADME
Procedure, shortened: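 Caco-2 monolayers on polycarbonate Transwell inserts, 2 h at 37 °C. Apical and basolateral solutions analysed by LC-MS/MS (SRM). Papp = Cb·Vb/(C0·A·t).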

[8] = target: Cytochrome P450 2C19 (Homo sapiens, UniProt P33261); assay: Interaction with human cytochrome P450 isoform 2C19 expressed in baculovirus-insect cells; format: ADME
Procedure, shortened: (§3)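 Microsomes from baculovirus-insect cells expressing human CYP1A2, 2C9, 2C19, 2D6 or 3A4. Compound serially diluted with an NADPH-regenerating mix (16.3 μM NADP+, 0.83 mM glucose-6-phosphate, 0.83 mM MgCl2, 0.4 U/mL G6PDH). Pre-warmed 10 min at 37 °C, then isoform-specific substrate added in 0.35 M potassium phosphate pH 7.4. Fluorometric read-out; IC50 by nonlinear regression.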

[9] = target: CYP3A4 (Homo sapiens, UniProt P08684); assay: Interaction with human cytochrome P450 isoform 3A4 expressed in baculovirus-insect cells at 100 uM; format: ADME
Procedure, shortened: as §3

[10] = target: CYP2C19 (Homo sapiens, UniProt P33261); assay: Interaction with human cytochrome P450 isoform 2C19 expressed in baculovirus-insect cells at 100 uM; format: ADME
Procedure, shortened: as §3

[11] = target: CYP2C9 (Homo sapiens, UniProt P11712); assay: Interaction with human cytochrome P450 isoform 2C9 expressed in baculovirus-insect cells at 100 uM; format: ADME
Procedure, shortened: as §3

[12] = target: Cytochrome P450 2C9 (Homo sapiens, UniProt P11712); assay: Interaction with human cytochrome P450 isoform 2C9 expressed in baculovirus-insect cells; format: ADME
Procedure, shortened: as §3

[13] = target: T2, Prostaglandin G/H synthase 1 (Rattus norvegicus) (UniProt Q63921); assay: Percent inhibition against cyclooxygenase-1 at 100 uM in rat blood
T2 sequence (whole entry): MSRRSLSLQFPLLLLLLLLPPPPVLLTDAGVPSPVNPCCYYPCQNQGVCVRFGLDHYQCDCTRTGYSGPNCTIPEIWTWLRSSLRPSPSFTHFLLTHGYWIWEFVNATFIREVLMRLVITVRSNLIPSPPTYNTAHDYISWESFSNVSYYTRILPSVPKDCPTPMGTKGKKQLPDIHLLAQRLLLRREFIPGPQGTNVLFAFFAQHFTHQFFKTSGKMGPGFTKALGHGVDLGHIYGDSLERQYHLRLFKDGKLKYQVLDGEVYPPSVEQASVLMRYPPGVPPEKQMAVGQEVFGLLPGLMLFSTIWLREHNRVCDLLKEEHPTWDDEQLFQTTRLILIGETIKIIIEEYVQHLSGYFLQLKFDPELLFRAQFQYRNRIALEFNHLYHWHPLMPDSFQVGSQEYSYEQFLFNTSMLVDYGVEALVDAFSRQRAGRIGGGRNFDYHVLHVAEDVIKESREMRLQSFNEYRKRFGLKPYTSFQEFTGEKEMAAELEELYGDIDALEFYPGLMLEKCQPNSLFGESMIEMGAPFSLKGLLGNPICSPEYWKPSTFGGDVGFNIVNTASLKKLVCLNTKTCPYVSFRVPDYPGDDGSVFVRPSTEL
Procedure, shortened: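 Fresh rat whole blood preincubated 1 h at 37 °C with compound (100 μM) or DMSO (0.3% final). Stimulated 30 min with A23187 calcium ionophore; plasma thromboxane B2 measured by radioimmunoassay.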

[14] = target: Cytochrome P450 3A4 (Homo sapiens, UniProt P08684); assay: Interaction with human cytochrome P450 isoform 3A4 expressed in baculovirus-insect cells; format: ADME
Procedure, shortened: (§4)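 Supersome microsomes from baculovirus-insect cells expressing human CYP1A2, 2C9, 2C19, 2D6 or 3A4 were used with isoform-specific fluorogenic substrates. Compounds were serially diluted with an NADP⁺/glucose-6-phosphate regenerating system in 0.35 M potassium phosphate, pH 7.4. Plates were prewarmed 10 min at 37 °C, reactions stopped with acetonitrile/Tris, and fluorescence read. IC50 was obtained by nonlinear regression.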

[15] = target: T3, CYP1A2 (Homo sapiens, UniProt P05177); assay: Interaction with human cytochrome P450 isoform 1A2 expressed in baculovirus-insect cells at 100 uM; format: ADME
T3 sequence (P05177 whole entry): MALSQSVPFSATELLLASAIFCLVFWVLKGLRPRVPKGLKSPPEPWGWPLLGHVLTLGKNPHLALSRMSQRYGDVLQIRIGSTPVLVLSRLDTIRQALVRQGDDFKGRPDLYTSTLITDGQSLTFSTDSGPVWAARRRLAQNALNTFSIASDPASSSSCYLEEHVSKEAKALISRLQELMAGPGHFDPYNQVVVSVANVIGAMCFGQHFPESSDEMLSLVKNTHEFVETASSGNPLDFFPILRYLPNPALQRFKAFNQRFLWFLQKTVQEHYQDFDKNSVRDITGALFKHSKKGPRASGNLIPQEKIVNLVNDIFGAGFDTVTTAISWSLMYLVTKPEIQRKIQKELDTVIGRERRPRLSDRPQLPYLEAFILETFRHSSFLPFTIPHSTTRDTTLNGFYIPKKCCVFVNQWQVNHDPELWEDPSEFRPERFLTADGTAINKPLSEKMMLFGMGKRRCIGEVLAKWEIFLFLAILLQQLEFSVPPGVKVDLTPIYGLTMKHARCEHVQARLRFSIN
Procedure, shortened: as §3

[16] = target: CYP2D6 (Homo sapiens, UniProt P10635); assay: Interaction with human cytochrome P450 isoform 2D6 expressed in baculovirus-insect cells at 100 uM; format: ADME
Procedure, shortened: as §3

[17] = target: T4, Prostaglandin G/H synthase 1 (Rattus norvegicus, UniProt Q63921); assay: Concentration required to inhibit cyclooxygenase-1 in rat blood
T4 sequence (Q63921 whole entry): T2 sequence (whole entry)
Procedure, shortened: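 Fresh rat whole blood was preincubated 1 h at 37 °C with compound (100 μM or a concentration series; DMSO 0.3% final). It was then stimulated 30 min with the Ca²⁺ ionophore A23187. Thromboxane B2 in the plasma was measured by radioimmunoassay.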

[18] = target: Cytochrome P450 2D6 (Homo sapiens, UniProt P10635); assay: Interaction with human cytochrome P450 isoform 2D6 expressed in baculovirus-insect cells; format: ADME
Procedure, shortened: as §4

Chain of Cytochrome P450 2C9 (P11712 whole entry, canonical isoform): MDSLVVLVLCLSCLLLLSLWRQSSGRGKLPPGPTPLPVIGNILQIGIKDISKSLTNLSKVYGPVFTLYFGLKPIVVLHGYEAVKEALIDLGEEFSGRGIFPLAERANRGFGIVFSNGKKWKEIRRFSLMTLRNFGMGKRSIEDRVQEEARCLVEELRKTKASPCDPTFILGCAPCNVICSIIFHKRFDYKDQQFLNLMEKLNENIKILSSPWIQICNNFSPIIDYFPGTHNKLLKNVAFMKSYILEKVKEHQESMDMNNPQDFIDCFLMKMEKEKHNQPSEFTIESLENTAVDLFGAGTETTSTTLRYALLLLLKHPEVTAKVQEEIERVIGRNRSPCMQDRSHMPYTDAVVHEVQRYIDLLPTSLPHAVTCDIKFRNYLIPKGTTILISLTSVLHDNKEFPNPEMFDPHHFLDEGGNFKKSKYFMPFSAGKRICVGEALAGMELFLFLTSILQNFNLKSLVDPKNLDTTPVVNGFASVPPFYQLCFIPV
Chain of Cytochrome P450 2C19 (P33261 whole entry, canonical isoform): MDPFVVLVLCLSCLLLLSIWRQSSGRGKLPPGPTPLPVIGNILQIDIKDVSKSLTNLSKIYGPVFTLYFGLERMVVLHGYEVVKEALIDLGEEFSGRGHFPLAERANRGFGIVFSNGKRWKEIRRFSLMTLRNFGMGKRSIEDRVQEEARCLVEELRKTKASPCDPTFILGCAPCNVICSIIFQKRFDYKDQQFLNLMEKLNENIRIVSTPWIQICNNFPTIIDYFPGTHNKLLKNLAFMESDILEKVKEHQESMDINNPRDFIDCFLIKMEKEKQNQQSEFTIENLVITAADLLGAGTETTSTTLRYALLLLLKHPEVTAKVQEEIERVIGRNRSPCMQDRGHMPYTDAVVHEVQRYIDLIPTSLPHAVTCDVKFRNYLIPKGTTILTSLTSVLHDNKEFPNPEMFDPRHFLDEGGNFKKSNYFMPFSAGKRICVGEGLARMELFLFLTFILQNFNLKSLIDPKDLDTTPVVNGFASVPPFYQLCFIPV
Chain of CYP2C19 (P33261 whole entry, canonical isoform): as above
Chain of Cytochrome P450 3A4 (P08684 whole entry, canonical isoform): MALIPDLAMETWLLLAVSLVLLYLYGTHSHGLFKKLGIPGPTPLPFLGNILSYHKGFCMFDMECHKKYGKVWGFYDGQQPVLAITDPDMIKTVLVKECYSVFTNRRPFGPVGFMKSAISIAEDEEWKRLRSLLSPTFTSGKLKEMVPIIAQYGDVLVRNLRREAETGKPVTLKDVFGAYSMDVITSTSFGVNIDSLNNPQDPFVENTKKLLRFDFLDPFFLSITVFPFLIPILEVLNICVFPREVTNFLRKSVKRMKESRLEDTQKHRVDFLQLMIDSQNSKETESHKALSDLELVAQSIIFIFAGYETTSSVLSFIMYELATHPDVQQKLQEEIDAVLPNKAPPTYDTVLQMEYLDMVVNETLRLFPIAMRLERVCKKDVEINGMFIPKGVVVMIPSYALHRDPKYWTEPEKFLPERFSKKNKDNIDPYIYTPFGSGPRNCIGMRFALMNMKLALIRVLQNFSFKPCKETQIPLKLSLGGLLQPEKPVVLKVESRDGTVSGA
Chain of CYP2C9 (P11712 whole entry, canonical isoform): as the sequence (P11712 whole entry, canonical isoform) above
Chain of Cytochrome P450 2D6 (P10635 whole entry, canonical isoform): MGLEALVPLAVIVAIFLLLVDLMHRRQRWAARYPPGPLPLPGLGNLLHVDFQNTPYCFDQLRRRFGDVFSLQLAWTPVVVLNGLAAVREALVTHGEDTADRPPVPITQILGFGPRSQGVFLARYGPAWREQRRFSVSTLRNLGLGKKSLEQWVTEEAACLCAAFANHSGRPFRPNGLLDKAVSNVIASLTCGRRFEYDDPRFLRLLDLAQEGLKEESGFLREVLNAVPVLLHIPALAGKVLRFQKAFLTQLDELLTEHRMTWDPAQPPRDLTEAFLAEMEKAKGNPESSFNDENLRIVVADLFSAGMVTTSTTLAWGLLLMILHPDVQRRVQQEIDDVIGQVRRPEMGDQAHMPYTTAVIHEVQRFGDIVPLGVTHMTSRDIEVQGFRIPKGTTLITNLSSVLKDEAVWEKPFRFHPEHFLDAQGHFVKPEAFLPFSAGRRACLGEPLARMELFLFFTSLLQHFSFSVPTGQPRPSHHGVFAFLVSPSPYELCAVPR
Chain of CYP3A4 (P08684 whole entry, canonical isoform): as the sequence (P08684 whole entry, canonical isoform) above
Chain of CYP2D6 (P10635 whole entry, canonical isoform): as the sequence (P10635 whole entry, canonical isoform) above

Compound: CC(C(=O)O)c1ccc(-c2ccc3c(c2)OCO3)c(F)c1 (stereo unspecified)
- inhibition [1]: 42%
- IC50 [2]: 210 µM

Compound: Cc1ccc(-c2ccc(C(C)C(=O)O)cc2F)cc1 (stereo unspecified)
- inhibition [1]: 44%

Compound: O=C(O)C1(c2ccc(-c3ccc(OC4CCOCC4)cc3)c(F)c2)CC1
- Ratio [3]: 1.1%
- Clearance [4]: 70.5 mL/h
- inhibition [1]: 28%

Compound: CC(C(=O)O)c1ccc(-c2ccsc2)c(F)c1 (stereo unspecified)
- inhibition [1]: 40%

Compound: CC(C(=O)O)c1ccc(-c2ccc(C(F)(F)F)cc2)c(Cl)c1 (stereo unspecified)
- inhibition [5]: 40%

Compound: CC(C(N)=O)c1ccc(-c2cc(Cl)cc(Cl)c2)c(F)c1 (stereo unspecified)
- Ratio [3]: 19%
- Clearance [4]: 193 mL/h
- IC50 [6]: 12 µM
- inhibition [1]: 70%
- IC50 [2]: 64 µM

Compound: COc1ccc(-c2ccc(C(C)C(=O)O)cc2F)cc1 (stereo unspecified)
- Papp [7]: > 5 ×10⁻⁶ cm/s
- IC50 [8]: 87 µM
- inhibition [1]: 67%
- IC50 [2]: 67 µM

Compound: CC(C(=O)O)c1ccc(-c2ccc(C(F)(F)F)cc2)cc1 (stereo unspecified)
- inhibition [1]: 2%

Compound: CC(c1ccc(-c2ccc(C(F)(F)F)cc2)c(F)c1)c1noc(O)n1 (stereo unspecified)
- inhibition at 100 µM [9]: > 50%
- Ratio [3]: 2.1%
- Clearance [4]: 5.3 mL/h
- inhibition at 100 µM [10]: > 50%
- inhibition [1]: 46%
- inhibition at 100 µM [11]: > 50%

Compound: O=C(O)C1(c2ccc(-c3ccc(-c4ccc(F)cc4)c(F)c3)c(F)c2)CC1
- IC50 [12]: 7 µM
- inhibition [13]: 18%
- Ratio [3]: 1.8%
- Clearance [4]: 8.1 mL/h
- Papp [7]: < 1 ×10⁻⁶ cm/s
- IC50 [8]: 46 µM
- inhibition [5]: 32%
- inhibition [1]: 75%
- IC50 [2]: 57.9 µM
- IC50 [14]: 38 µM

Compound: CC(C(=O)O)c1ccc(-c2ccncc2)c(F)c1 (stereo unspecified)
- inhibition [1]: 11%

Compound: CC(c1ccc(-c2ccc(C(F)(F)F)cc2)c(F)c1)c1nnn[nH]1 (stereo unspecified)
- inhibition at 100 µM [9]: > 50%
- inhibition at 100 µM [15]: > 50%
- inhibition [13]: 9%
- inhibition at 100 µM [10]: > 50%
- inhibition at 100 µM [16]: > 50%
- inhibition [1]: 43%
- IC50 [2]: 114 µM
- inhibition at 100 µM [11]: > 50%

Compound: CC(C(=O)NO)c1ccc(-c2ccc(C(F)(F)F)cc2)c(F)c1 (stereo unspecified)
- inhibition [1]: 31%

Compound: CC(C)(C(=O)O)c1ccc(-c2ccc(C(F)(F)F)cc2)c(F)c1
- inhibition [1]: 58%
- IC50 [2]: 70.6 µM

Compound: CC(C(=O)O)c1ccc(-c2cccc(Cl)c2)c(F)c1 (stereo unspecified)
- inhibition [1]: 58%

Compound: C[C@@H](C(=O)O)c1ccc(-c2ccccc2)c(F)c1 [TARENFLURBIL]
- IC50 [17]: 44 µM
- IC50 [2]: 280 µM

Compound: CC(C(=O)O)c1ccc(-c2ccc(Cl)cc2)c(F)c1 (stereo unspecified)
- inhibition [1]: 55%

Compound: CC(C(=O)O)c1ccc(-c2ccccc2Cl)c(F)c1 (stereo unspecified)
- inhibition [1]: 13%

Compound: C[C@H](C(=O)O)c1ccc(-c2ccccc2)c(F)c1 [ESFLURBIPROFEN]
- IC50 [17]: 0.03 µM

Compound: O=C(O)C1(c2ccc(-c3ccc(-c4ccc(O)cc4)cc3)c(F)c2)CC1
- IC50 [12]: 89 µM
- inhibition [13]: < 1%
- Papp [7]: > 5 ×10⁻⁶ cm/s
- IC50 [8]: 35 µM
- IC50 [6]: 409 µM
- inhibition [1]: 99%
- IC50 [2]: 31.6 µM
- IC50 [18]: 21.5 µM

Compound: CC(C(=O)O)c1ccc(-c2ccc(C(F)(F)F)cc2)cc1C(F)(F)F (stereo unspecified)
- inhibition [1]: 57%

Compound: CC(C(=O)O)c1ccc(-c2ccc(Cl)c(Cl)c2)c(F)c1 (stereo unspecified)
- inhibition [13]: 78%
- Papp [7]: > 5 ×10⁻⁶ cm/s
- inhibition at 100 µM [10]: > 50%
- inhibition [1]: 87%
- IC50 [2]: 75 µM

Compound: CC(C(=O)O)c1ccc(-c2ccccc2C(F)(F)F)c(F)c1 (stereo unspecified)
- inhibition [1]: 25%

Compound: O=C(O)C1(c2ccc(-c3ccccc3)c(F)c2)CC1
- IC50 [12]: 83 µM
- inhibition [13]: 26%
- Ratio [3]: 2.3%
- Clearance [4]: 9.8 mL/h
- Papp [7]: > 5 ×10⁻⁶ cm/s
- inhibition [1]: 40%

Compound: CC1(C)CCC(c2ccc(-c3ccc(C4(C(=O)O)CC4)cc3F)cc2)CC1
- IC50 [12]: 17 µM
- inhibition [13]: 17%
- Ratio [3]: Below LLOQ
- Clearance [4]: 145.8 mL/h
- Papp [7]: < 1 ×10⁻⁶ cm/s
- IC50 [8]: 13 µM
- IC50 [6]: 101 µM
- inhibition [1]: 75%
- IC50 [2]: 46 µM
- IC50 [14]: 84 µM
- IC50 [18]: 5.3 µM

Compound: CC(C(=O)O)c1ccc(-c2ccc(-c3ccc(O)cc3)cc2)c(F)c1 (stereo unspecified)
- IC50 [12]: 4.7 µM
- inhibition [13]: 17%
- Ratio [3]: 1.1%
- Clearance [4]: 85 mL/h
- Papp [7]: > 5 ×10⁻⁶ cm/s
- IC50 [8]: 58 µM
- inhibition [1]: 75%
- IC50 [2]: 35 µM
- IC50 [14]: 74 µM

Compound: O=C(O)C1(c2ccc(-c3csc4ccccc34)c(F)c2)CC1
- IC50 [12]: 19 µM
- inhibition [13]: < 1%
- Ratio [3]: 2.6%
- Clearance [4]: 113.6 mL/h
- Papp [7]: > 5 ×10⁻⁶ cm/s
- inhibition [1]: 49%
- IC50 [2]: 96.3 µM

Compound: CC(C(=O)O)c1ccc(-c2ccc(O)cc2)c(F)c1 (stereo unspecified)
- inhibition [1]: 27%
